In ChEMBL document CHEMBL3232717 (J Med Chem, 2014):

Assays:
[1] = Cmax in Sprague-Dawley rat at 2 mg/kg, po administered via gavage by LC-MS/MS analysis; type: ADME, organism-based; set-up: dose 2 mg/kg, route oral; settings: in vivo
Summary of the method: (§1)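 Male Sprague-Dawley rats, fasted overnight with water ad libitum and fed 4 h after dosing. TFA salt given as a saline solution, either 1 mg/kg iv via femoral-vein cannula (n = 2) or 2 mg/kg po by gavage (n = 3). EDTA blood taken at 5 min (iv only), 15 and 30 min, and 1, 2, 4, 6, 8, 24 and 48 h. Plasma protein-precipitated with acetonitrile and assayed by LC-MS/MS; noncompartmental analysis.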

[2] = Tmax in Sprague-Dawley rat at 1 mg/kg, iv and 2 mg/kg, po administered via gavage by LC-MS/MS analysis; type: ADME, organism-based; settings: in vivo; summary of the method: as §1
Canis familiaris = test: Dose normalized AUC in beagle dog at 1 mg/kg, iv and 2 mg/kg, po administered via gavage by LC-MS/MS analysis; type: ADME, organism-based, Canis lupus familiaris; settings: in vivo
Summary of the method: (§2)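 Beagle dogs, fasted overnight with water ad libitum and fed 4 h postdose. TFA salt in saline given 1 mg/kg iv via cephalic vein (n = 2) or 2 mg/kg by gastric gavage (n = 2). EDTA blood drawn at 5 min (iv only), 15 and 30 min, and 1, 2, 4, 6, 8, 24, 30, 48 and 72 h. Acetonitrile-precipitated plasma quantified by LC-MS/MS; parameters derived noncompartmentally.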

[3] = Cmax in beagle dog at 2 mg/kg, po administered via gavage by LC-MS/MS analysis; type: ADME, organism-based, Canis lupus familiaris; set-up: dose 2 mg/kg, route oral; settings: in vivo; summary of the method: as §2
Rattus norvegicus [4] = test: Dose normalized AUC in Sprague-Dawley rat at 1 mg/kg, iv and 2 mg/kg, po administered via gavage by LC-MS/MS analysis; type: ADME, organism-based; settings: in vivo; summary of the method: as §1
in vivo [5] = settings: beagle, dog
[6] = Plasma clearance in Sprague-Dawley rat at 1 mg/kg, iv and 2 mg/kg, po administered via gavage by LC-MS/MS analysis; type: ADME, organism-based; summary of the method: as §1
[7] = Oral bioavailability in Sprague-Dawley rat at 2 mg/kg administered via gavage by LC-MS/MS analysis; type: ADME, organism-based; settings: in vivo; summary of the method: as §1
in vivo [8] = settings: beagle, dog, plasma, iv, 1 mg/kg
[9] = Volume of distribution at steady state in beagle dog at 1 mg/kg, iv and 2 mg/kg, po administered via gavage by LC-MS/MS analysis; type: ADME, organism-based, Canis lupus familiaris; settings: in vivo, read-out: Vdss; summary of the method: as §2
[10] = Volume of distribution at steady state in Sprague-Dawley rat at 1 mg/kg, iv and 2 mg/kg, po administered via gavage by LC-MS/MS analysis; type: ADME, organism-based; settings: in vivo, read-out: Vdss; summary of the method: as §1
[11] = Tmax in beagle dog at 1 mg/kg, iv and 2 mg/kg, po administered via gavage by LC-MS/MS analysis; type: ADME, organism-based, Canis lupus familiaris; settings: in vivo; summary of the method: as §2
[12] = Terminal half life in Sprague-Dawley rat at 1 mg/kg, iv and 2 mg/kg, po administered via gavage by LC-MS/MS analysis; type: ADME, organism-based; settings: in vivo, read-out: beta t1/2 (converted); summary of the method: as §1
in vivo [13] = settings: beagle, dog, po, 2 mg/kg
[14] = Unbound fraction in Sprague-Dawley rat plasma at 1 to 100 uM; type: ADME, cell-free
Summary of the method: (§3)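 Radiolabelled ([3H]) compound added to plasma at 1, 10 and 100 μM; mean percentage unbound reported for each species.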

[15] = Unbound fraction in CD-1 mouse plasma at 1 to 100 uM; type: ADME, cell-free; summary of the method: as §3
Salmonella typhimurium = test: Genotoxicity in Salmonella typhimurium by Ames mutagenicity test; type: toxicity, organism-based; settings: salmonella enterica subsp. enterica serovar typhimurium
[16] = Unbound fraction in beagle dog plasma at 1 to 100 uM; type: ADME, cell-free, Canis lupus familiaris; summary of the method: as §3
[17] = Inhibition of potassium channel IKr (unknown origin)
Plasma = test: Plasma concentration in mouse at 0.3 mg/kg, po; type: ADME, organism-based; set-up: dose 0.3 mg/kg, route oral; settings: in vivo
Summary of the method: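 Lean mice dosed orally 1 h before an oral dextrose challenge (OGTT); plasma drug concentration measured alongside plasma DPP-4 activity in the accompanying pharmacodynamic study.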

Rattus norvegicus [18] = test: Toxicity in rat assessed as decrease in cholesterol level at 100 mg/kg/day, po for 14 days; type: organism-based; set-up: route oral; settings: in vivo, 336 h
Summary of the method: (§4)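 Exploratory 14-day oral safety study in male rats, dosed daily. Endpoints were mortality, physical signs observed over the dosing period, and clinical pathology parameters, including glucose and triglycerides.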

Prolyl endopeptidase = molecular target: T1, Prolyl endopeptidase (Homo sapiens, UniProt P48147); test: Inhibition of PEP (unknown origin)
T1 sequence (P48147 whole entry): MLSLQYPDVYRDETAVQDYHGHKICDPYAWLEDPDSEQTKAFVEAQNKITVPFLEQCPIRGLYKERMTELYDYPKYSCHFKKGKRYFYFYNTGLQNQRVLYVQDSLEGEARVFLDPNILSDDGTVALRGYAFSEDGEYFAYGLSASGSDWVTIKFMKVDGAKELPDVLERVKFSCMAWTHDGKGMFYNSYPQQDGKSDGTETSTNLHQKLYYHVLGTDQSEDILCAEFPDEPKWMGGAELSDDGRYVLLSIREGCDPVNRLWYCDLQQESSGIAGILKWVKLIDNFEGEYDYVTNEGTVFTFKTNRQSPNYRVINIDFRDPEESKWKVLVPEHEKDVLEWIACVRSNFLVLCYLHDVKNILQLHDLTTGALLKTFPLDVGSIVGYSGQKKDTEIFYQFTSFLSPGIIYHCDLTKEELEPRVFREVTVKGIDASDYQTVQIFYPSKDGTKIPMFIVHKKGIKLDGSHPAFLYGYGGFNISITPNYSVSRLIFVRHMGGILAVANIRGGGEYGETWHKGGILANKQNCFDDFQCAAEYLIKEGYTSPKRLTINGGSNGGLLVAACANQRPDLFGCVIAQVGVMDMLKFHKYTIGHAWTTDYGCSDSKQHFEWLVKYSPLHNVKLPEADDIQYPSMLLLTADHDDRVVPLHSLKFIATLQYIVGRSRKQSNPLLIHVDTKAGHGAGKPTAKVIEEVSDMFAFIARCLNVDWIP

[19] = Ratio of drug level in brain to plasma in beagle dog
Dipeptidyl peptidase 8 = Dipeptidyl peptidase 8 (Homo sapiens, UniProt Q6V1X1); test: Inhibition of DPP8 (unknown origin)
[20] = molecular target: Voltage-dependent L-type calcium channel subunit alpha-1C (Homo sapiens, UniProt Q13936); test: Inhibition of Cav1.2 (unknown origin)
[21] = molecular target: Voltage-gated L-type calcium channel (Homo sapiens, UniProt Q13936+Q13698+Q01668+O60840); test: Effect on L-type Ca2+ channel (unknown origin) up to 30 uM
Summary of the method: (§5)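 Cardiac ion channel panel run on PatchXpress, testing functional currents (hERG/IKr, INa, ICaL) up to 30 μM. IKr was additionally assessed by nonfunctional MK-499 displacement binding.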

[22] = Ratio of drug level in brain to plasma in human
Dipeptidyl peptidase 2 = Dipeptidyl peptidase 2 (Homo sapiens, UniProt Q9UHL4); test: Inhibition of QPP (unknown origin)
[23] = molecular target: Sodium channel protein type 5 subunit alpha (Homo sapiens, UniProt Q14524); test: Inhibition of Nav1.5 (unknown origin); summary of the method: as §5
Rattus norvegicus [24] = test: Toxicity in rat assessed as decrease in glucose level at 100 mg/kg/day, po for 14 days; type: organism-based; set-up: route oral; settings: in vivo, 336 h; summary of the method: as §4
Mus musculus [25] = species on record: Mus musculus; test: animal or person; settings: Blood, po, 1 h, read-out: INH
Rattus norvegicus [26] = test: Toxicity in rat assessed as mortality at 100 mg/kg/day, po for 14 days; type: organism-based; set-up: route oral; settings: in vivo, 336 h; summary of the method: as §4
Dipeptidyl peptidase 4 = Dipeptidyl peptidase 4 (Mus musculus, UniProt P28843); test: Inhibition of DPP4 in mouse plasma
Summary of the method: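 Plasma DPP-4 inhibition measured in 50% mouse plasma; IC50 read-out.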

[27] = Ratio of drug level in brain to plasma in Sprague-Dawley rat
Rattus norvegicus [28] = test: Toxicity in rat assessed as decrease in triglyceride level at 100 mg/kg/day, po for 14 days; type: organism-based; set-up: route oral; settings: in vivo, 336 h; summary of the method: as §4
Rattus norvegicus [29] = test: Toxicity in rat assessed as physical signs at 100 mg/kg/day, po for 14 days; type: organism-based; set-up: route oral; settings: in vivo, 336 h; summary of the method: as §4
[30] = Unbound fraction in human plasma at 1 to 100 uM; type: ADME, cell-free; summary of the method: as §3
Mus musculus [31] = species on record: Mus musculus; test: animal or person; settings: Blood, po, 1 h, read-out: INH; remark: listed apart in the source
[32] = Tmax in rat at 100 mg/kg/day, po administered for 14 days; type: ADME, organism-based; set-up: route oral; settings: in vivo
Summary of the method: (§6)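 Exploratory 14-day oral safety study in male rats dosed at 100 mg/kg/day; AUC(0-24h), Cmax and Tmax determined.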

[33] = Cmax in rat at 100 mg/kg/day, po administered for 14 days; type: ADME, organism-based; set-up: dose 100 mg/kg/day, route oral; settings: in vivo; summary of the method: as §6
Mus musculus [34] = species on record: Mus musculus; test: animal or person; settings: Plasma, po, read-out: INH
Dipeptidyl peptidase 9 = Dipeptidyl peptidase 9 (Homo sapiens, UniProt Q86TI2); test: Inhibition of DPP9 (unknown origin)
Prolyl endopeptidase FAP = molecular target: T2, Prolyl endopeptidase FAP (Homo sapiens, UniProt Q12884); test: Inhibition of FAP (unknown origin)
T2 sequence (Q12884 whole entry): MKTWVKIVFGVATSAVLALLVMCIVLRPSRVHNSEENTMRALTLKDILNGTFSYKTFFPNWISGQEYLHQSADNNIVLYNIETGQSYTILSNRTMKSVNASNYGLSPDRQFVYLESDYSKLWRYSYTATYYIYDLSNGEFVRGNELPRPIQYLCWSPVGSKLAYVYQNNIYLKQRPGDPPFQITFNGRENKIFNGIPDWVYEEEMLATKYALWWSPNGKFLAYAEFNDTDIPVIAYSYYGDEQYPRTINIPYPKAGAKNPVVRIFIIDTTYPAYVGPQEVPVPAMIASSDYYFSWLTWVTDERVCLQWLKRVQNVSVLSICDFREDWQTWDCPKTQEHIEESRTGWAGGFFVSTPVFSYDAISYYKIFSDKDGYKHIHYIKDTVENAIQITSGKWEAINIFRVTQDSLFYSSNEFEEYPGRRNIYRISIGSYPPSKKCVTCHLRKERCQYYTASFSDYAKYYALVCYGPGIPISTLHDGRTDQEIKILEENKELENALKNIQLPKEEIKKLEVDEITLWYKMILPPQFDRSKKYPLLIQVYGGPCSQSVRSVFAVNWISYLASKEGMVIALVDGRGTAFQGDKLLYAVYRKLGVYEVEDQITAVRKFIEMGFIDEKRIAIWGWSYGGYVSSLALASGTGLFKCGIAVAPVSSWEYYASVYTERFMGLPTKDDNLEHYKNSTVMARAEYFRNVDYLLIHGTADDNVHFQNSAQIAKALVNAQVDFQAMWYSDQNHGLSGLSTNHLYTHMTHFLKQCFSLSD

[35] = AUC (0 to 24 hrs) in rat at 100 mg/kg/day, po administered for 14 days; type: ADME, organism-based; set-up: dose 100 mg/kg/day, time < 24 hr, route oral; settings: plasma; summary of the method: as §6
[36] = Ratio of drug level in brain to plasma in CD-1 mouse

Sequence of Dipeptidyl peptidase 4 (P28843 whole entry): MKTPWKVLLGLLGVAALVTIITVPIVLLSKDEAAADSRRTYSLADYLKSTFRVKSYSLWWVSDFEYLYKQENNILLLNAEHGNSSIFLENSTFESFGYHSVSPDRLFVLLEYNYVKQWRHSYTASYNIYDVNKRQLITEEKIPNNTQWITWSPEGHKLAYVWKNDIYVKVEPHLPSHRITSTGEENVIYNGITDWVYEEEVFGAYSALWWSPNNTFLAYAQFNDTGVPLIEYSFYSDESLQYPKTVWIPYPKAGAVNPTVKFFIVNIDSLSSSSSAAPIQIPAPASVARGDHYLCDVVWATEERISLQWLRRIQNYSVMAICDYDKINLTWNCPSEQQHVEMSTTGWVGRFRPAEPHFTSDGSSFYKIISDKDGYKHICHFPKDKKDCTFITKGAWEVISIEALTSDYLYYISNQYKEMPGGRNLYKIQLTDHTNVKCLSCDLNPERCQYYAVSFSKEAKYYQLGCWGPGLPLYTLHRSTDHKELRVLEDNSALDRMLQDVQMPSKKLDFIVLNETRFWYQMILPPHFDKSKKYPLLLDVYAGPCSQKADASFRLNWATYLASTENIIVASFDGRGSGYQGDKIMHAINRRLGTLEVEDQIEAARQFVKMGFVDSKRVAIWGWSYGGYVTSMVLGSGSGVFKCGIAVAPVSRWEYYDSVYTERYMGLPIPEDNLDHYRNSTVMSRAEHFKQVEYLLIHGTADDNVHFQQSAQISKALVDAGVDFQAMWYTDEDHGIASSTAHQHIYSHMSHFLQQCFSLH
Sequence of Sodium channel protein type 5 subunit alpha (Q14524 whole entry): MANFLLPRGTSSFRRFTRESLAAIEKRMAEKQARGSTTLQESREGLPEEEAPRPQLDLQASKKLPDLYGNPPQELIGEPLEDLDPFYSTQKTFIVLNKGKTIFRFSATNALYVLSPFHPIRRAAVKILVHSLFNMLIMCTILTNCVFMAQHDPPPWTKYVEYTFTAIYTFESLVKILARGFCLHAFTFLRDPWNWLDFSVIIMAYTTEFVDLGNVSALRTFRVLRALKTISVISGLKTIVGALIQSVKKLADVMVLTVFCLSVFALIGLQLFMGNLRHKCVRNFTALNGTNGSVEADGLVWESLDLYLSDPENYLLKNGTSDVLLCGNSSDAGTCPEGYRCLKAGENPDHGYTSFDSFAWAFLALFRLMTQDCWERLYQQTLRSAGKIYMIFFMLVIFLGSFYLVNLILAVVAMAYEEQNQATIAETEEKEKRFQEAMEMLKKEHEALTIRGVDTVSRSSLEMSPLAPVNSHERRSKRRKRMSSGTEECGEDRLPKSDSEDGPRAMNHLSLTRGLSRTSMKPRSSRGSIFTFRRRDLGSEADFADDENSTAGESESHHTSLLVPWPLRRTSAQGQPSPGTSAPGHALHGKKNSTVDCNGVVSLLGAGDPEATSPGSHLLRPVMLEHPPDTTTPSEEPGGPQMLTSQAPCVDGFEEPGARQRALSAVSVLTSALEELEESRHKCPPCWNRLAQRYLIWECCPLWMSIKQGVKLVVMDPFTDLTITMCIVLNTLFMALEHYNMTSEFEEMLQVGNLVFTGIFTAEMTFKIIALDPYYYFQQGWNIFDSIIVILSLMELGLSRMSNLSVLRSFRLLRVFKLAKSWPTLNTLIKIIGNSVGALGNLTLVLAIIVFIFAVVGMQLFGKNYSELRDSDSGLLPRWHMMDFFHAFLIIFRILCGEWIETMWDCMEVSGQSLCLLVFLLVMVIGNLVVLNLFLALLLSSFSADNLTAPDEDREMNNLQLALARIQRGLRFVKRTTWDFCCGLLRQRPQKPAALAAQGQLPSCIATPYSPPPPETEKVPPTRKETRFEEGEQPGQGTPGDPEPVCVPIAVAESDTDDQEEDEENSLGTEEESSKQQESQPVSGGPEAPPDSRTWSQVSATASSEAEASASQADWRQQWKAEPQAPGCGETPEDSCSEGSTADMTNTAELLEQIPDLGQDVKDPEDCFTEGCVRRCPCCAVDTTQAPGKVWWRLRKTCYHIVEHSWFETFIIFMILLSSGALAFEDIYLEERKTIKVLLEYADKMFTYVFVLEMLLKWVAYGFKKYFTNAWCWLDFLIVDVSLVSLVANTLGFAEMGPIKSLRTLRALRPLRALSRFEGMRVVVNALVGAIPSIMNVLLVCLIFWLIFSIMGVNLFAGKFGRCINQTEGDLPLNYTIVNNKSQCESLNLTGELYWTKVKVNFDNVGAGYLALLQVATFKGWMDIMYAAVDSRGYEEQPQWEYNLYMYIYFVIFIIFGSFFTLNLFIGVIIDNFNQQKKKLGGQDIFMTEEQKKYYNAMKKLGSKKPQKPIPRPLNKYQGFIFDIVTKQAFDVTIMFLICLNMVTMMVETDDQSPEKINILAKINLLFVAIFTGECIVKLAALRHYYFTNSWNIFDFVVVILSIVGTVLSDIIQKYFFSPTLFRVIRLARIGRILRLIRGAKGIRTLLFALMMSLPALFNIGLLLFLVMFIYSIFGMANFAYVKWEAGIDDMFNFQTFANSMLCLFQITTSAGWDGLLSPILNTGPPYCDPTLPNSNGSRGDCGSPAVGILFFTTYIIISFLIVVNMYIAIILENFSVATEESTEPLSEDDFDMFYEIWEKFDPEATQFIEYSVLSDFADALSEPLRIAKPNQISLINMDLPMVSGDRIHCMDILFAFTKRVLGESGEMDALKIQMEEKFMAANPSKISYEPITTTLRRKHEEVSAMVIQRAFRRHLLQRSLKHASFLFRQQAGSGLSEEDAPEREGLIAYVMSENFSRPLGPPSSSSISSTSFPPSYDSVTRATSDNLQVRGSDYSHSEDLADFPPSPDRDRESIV
Sequence of Dipeptidyl peptidase 9 (Q86TI2 whole entry): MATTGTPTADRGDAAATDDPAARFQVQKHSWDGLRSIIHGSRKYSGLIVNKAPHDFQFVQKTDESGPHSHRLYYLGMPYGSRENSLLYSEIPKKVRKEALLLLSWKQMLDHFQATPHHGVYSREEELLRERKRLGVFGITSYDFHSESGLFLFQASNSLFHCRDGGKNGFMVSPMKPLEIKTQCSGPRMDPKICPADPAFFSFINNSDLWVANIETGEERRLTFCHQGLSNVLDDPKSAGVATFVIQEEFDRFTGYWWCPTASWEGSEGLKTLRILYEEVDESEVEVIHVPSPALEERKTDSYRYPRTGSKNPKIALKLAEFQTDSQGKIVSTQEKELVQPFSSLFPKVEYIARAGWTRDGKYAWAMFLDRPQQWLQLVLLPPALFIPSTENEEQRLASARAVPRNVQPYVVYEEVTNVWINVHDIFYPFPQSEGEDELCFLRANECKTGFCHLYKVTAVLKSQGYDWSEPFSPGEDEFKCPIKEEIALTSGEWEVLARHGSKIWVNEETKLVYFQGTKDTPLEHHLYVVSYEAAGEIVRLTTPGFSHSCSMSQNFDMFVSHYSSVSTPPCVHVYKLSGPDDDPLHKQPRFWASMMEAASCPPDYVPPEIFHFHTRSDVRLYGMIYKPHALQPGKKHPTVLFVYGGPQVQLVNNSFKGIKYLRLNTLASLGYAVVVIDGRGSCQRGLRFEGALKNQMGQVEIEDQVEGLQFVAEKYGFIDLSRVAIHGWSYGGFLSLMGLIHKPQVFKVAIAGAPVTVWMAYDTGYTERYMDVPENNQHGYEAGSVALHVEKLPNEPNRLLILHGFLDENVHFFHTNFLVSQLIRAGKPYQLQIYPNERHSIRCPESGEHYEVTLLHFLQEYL
Sequence of Dipeptidyl peptidase 8 (Q6V1X1 whole entry): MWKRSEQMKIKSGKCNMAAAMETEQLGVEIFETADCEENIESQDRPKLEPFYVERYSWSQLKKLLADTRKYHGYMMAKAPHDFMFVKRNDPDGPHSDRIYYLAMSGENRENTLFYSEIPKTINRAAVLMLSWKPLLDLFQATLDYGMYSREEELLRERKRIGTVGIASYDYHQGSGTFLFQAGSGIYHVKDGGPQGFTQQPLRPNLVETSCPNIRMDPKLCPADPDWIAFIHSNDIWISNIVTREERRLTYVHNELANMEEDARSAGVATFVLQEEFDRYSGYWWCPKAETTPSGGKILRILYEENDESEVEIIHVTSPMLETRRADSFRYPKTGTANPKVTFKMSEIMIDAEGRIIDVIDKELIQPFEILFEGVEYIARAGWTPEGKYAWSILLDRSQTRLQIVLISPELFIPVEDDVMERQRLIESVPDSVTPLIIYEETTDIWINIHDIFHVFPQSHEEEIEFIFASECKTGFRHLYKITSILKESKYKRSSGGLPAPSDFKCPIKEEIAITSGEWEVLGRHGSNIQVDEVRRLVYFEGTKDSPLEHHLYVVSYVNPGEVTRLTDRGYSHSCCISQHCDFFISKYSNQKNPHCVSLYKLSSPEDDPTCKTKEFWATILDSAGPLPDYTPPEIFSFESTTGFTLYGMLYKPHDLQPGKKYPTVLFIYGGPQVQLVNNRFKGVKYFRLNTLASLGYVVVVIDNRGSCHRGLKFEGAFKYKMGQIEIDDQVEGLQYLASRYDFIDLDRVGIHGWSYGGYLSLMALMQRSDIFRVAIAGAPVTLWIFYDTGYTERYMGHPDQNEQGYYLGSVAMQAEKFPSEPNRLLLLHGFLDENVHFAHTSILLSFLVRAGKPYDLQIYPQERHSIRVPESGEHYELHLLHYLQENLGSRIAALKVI

CS(=O)(=O)n1cc2c(n1)CN([C@H]1CO[C@H](c3cc(F)ccc3F)[C@@H](N)C1)C2.O=C(O)C(F)(F)F showed a Cmax [1] of 9 µM, a Tmax [2] of 1 h and an AUC/dose (Canis familiaris) of 54 µM·h/mg/kg. The Cmax [3] was 5.9 µM, the AUC/dose (Rattus norvegicus [4]) was 47.8 µM·h/mg/kg and the half-life (in vivo [5]) was 22 h. For the same molecule, the clearance [6] was 1.1 mL/min/kg, the bioavailability [7] was 100% and the clearance (in vivo [8]) was 0.9 mL/min/kg. The Vd [9] was 1.3 L/kg, the Vd [10] was 0.8 L/kg and the Tmax [11] was 1.3 h. The half-life [12] was 11 h and the bioavailability (in vivo [13]) was 100%.

With CS(=O)(=O)n1cc2c(n1)CN([C@H]1CO[C@H](c3cc(F)ccc3F)[C@@H](N)C1)C2 [OMARIGLIPTIN] the fraction unbound at up to 100 µM [14] was 0.15, the fraction unbound at up to 100 µM [15] was 0.38 and the Activity (Salmonella typhimurium) was “Non-toxic”. It also gave a fraction unbound at up to 100 µM [16] of 0.43, an IC50 [17] of over 30 µM and a concentration (Plasma) of 0.521 µM. The Activity (Rattus norvegicus [18]) was “Toxic”, the IC50 (Prolyl endopeptidase) was over 67 µM and the Kp [19] was 0.6. The IC50 (Dipeptidyl peptidase 8) was over 67 µM, the IC50 [20] was over 30 µM and the Activity [21] was “Not Active”. The Kp [22] was 0.6, the IC50 (Dipeptidyl peptidase 2) was over 67 µM and the IC50 [23] was over 30 µM. For the same molecule, the Activity (Rattus norvegicus [24]) was “Toxic”, the inhibition in vivo at 0.01 mg/kg (Mus musculus [25]) was 7% and the Activity (Rattus norvegicus [26]) was “Non-toxic”. For the same molecule, the IC50 (Dipeptidyl peptidase 4) was 0.0439 µM, the Kp [27] was 0.6 and the Activity (Rattus norvegicus [28]) was “Toxic”. The Activity (Rattus norvegicus [29]) was “Non-toxic”, the fraction unbound at up to 100 µM [30] was 0.68 and the inhibition in vivo at 0.3 mg/kg (Mus musculus [31]) was 51%. The Tmax [32] was 2 h, the Cmax [33] was 371 µM and the inhibition in vivo at 0.3 mg/kg (Mus musculus [34]) was 85%. The IC50 (Dipeptidyl peptidase 9) was over 67 µM, the IC50 (Prolyl endopeptidase FAP) was over 67 µM and the AUC at 24 h [35] was 5000 µM·h. The Kp [36] was 0.6.
